Only some compounds are listed: those with a hit (about 1.7% of all), similar ones and a draw of the others.
CSC inhib – cancer stem cell inhibition; 300,000 compounds, 1.1% hits; cancer stem cell-like cells viability, luminescence; inhibition, % at 7.5 µM; in the data active = inhibition above about 75%; inconclusive = no clear call, values can overlap the other calls; tested in HMLE shEcad cells
Rtt109 Vps75 – C. albicans Rtt109 histone acetyltransferase inhibition | purified Rtt109/Vps75, ThioGlo CoA-SH fluorescence, 4 h | inhibition, % at 34.9 µM | 330,000 compounds, 0.16% hits | AID 540336;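 active = inhibition of at least 50% in every replicate; inconclusive = best replicate reaches 50% inhibition but some replicates fall short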
Target sequence (Q5AAJ8 whole entry, looked up): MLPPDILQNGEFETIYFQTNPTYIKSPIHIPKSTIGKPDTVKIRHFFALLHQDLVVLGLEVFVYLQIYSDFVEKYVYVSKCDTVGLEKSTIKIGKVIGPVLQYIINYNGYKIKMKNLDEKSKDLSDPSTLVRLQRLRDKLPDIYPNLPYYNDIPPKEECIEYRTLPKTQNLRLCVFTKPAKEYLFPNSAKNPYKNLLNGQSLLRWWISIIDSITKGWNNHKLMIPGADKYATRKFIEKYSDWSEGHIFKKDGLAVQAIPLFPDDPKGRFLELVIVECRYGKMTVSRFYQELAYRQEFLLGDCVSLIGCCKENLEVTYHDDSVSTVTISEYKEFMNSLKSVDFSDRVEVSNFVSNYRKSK
FN deposit inh – fibronectin deposition inhibition. AH1F fibroblasts, Alexa488-fibronectin deposition fluorescence, overnight. inhibition, % at 12.6 µM. 350,000 compounds, 0.086% hits. AID 743247;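 active = mean inhibition across replicates of 30% or more, regardless of how many single replicates reach that level; inconclusive = mean under 30% yet at least half of replicates reach 30%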;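 also: positive control wells lacked labelled fibronectin entirely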
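Material: AH1F fibroblasts assembling fluorescent fibronectin matrix; amount: 10000 AH1F cells/well; medium: DMEM, 2% serum; reagent: Alexa488-fibronectin, 24 nM final in well; dosing: single compound dose, delivered by pin transfer; incubation: 1 h adhesion, overnight exposure; detection: fluorescence after three HBSS washes, excitation 485 nm, emission 525 nm; measure: fibronectin deposition inhibition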
PfHsp90 yeast 2 – inhibits growth of yeast expressing Plasmodium falciparum Hsp90 | S. cerevisiae expressing PfHsp90, BacTiter-Glo ATP, 48 h; yeast lacking PDR1 and PDR3 efflux regulators | inhibition, % at 9.4 µM | 310,000 compounds, 0.32% hits | AID 504621;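 active = every replicate shows inhibition above about 80%, whatever the replicate mean, limit read from the data; inconclusive = mean inhibition reaches the set limit but some replicate falls short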;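 also: 0% = DMSO neutral controls and 100% = 20 µM radicicol positive controls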
SKKanGAS inh – inhibitors of SKKanGAS S. pyogenes growth in kanamycin (SK-promoter or general growth effect); BacTiter-Glo, 6 h; inhibition, % at 7.5 µM; 300,000 compounds, 1.3% hits; AID 1662;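 active = mean replicate score, as percent of positive control median, at least 50; inconclusive = mean below 50 but one replicate at or above 50; inactive = mean and every replicate below 50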;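 also: strain carries kanamycin resistance gene driven by streptokinase promoter and grows in 40 µg/ml kanamycin; loss of luminescence reflects streptokinase promoter inhibition or plain growth inhibition; 0% = median of DMSO wells and 100% = positive control at its reference dose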
PglD DTNB – blocks C. jejuni PglD acetyltransferase activity | purified PglD enzyme, DTNB colorimetric CoA detection | inhibition, % at 12.5 µM | 360,000 compounds, 0.098% hits; in the data active = inhibition above about 16%, passing the limit was not always enough; inconclusive = no clear call, values can overlap the other calls
* = called active by the depositor.

For COc1ccc(S(=O)(=O)Nc2ccc3c(c2)C(=O)N([C@@H](C)CO)C[C@@H](C)[C@@H](CN(C)C(=O)Nc2ccccc2)O3)cc1 the results were PglD DTNB 5.7.
`O=C1C=C(Nc2ccccc2)C(=O)c2ccccc21` gave CSC inhib 51.5, Rtt109 Vps75 -4.6, PfHsp90 yeast 2 -49.9, SKKanGAS inh 12.1 and PglD DTNB -0.5.
For O=C(O)c1cccc(-n2sc3ccccc3c2=O)c1 the results were CSC inhib 19.3, Rtt109 Vps75 178.3*, FN deposit inh -17.9, PfHsp90 yeast 2 -3.3 and PglD DTNB 4.6.
Screening COc1cc2ccccc2cc1C(=O)Nc1ccc(Br)cn1 returned CSC inhib 2.0, Rtt109 Vps75 59.2*, FN deposit inh 0.1, PfHsp90 yeast 2 9.6, SKKanGAS inh -5.1 and PglD DTNB -6.3.
`O=C1c2ccccc2C(=O)c2c1ccc1c(=O)n(-c3ccccc3)[nH]c21` gave CSC inhib 34.4, Rtt109 Vps75 -5.5, PfHsp90 yeast 2 1.2, SKKanGAS inh 41.8 and PglD DTNB -4.8.
`COc1ccc(C2=CC(=O)C[C@H](c3ccc(OC)cc3)C2)cc1` gave CSC inhib 0.5, Rtt109 Vps75 -5.4, FN deposit inh -38.6, PfHsp90 yeast 2 -19.4 and PglD DTNB 3.3.
Cn1c(C(=O)N2CCOCC2)cc2c(=O)n3ccccc3nc21 was read as CSC inhib -10.8, Rtt109 Vps75 inactive, FN deposit inh -3.4, PfHsp90 yeast 2 6.2, SKKanGAS inh 0.9 and PglD DTNB -0.9.
For Cc1cc(C)n(-c2nc(NC(C)C)nc(NC(C)C)n2)n1 the results were CSC inhib -14.7, Rtt109 Vps75 -3.1, PfHsp90 yeast 2 -22.9, SKKanGAS inh 2.7 and PglD DTNB 0.5.
CC(=O)Oc1ccc(N2C(=O)C3C4C=CC(CO)(O4)C3C2=O)cc1 (stereo not drawn) was read as CSC inhib 2.6, Rtt109 Vps75 6.4, PfHsp90 yeast 2 -77.7, SKKanGAS inh 0.6 and PglD DTNB -3.0.
Screening COc1cccc(NC(=O)N2[C@@H]3CNC[C@H]2C3c2ccc(-c3cccc(C(=O)N(C)C)c3)cc2)c1 (stereo partly drawn) returned FN deposit inh -2.4.
Cc1sc2ncnc(N3CCC(C(=O)N(C)CC(=O)Nc4ccc(Cl)c(C(F)(F)F)c4)CC3)c2c1C was read as CSC inhib 96.0*, Rtt109 Vps75 -25.2, FN deposit inh 6.3, PfHsp90 yeast 2 -4.2, SKKanGAS inh -0.6 and PglD DTNB -5.0.
`O=C(CN1CC(c2ccccc2)CC1=O)N/N=C/c1cc(Br)ccc1O` (stereo not drawn) gave CSC inhib 38.9, Rtt109 Vps75 -1.8, FN deposit inh 12.6, PfHsp90 yeast 2 -17.3 and SKKanGAS inh 79.1*.
For CCC(C)NC(=O)c1cccc(OCc2c(C)noc2C)c1 (stereo not drawn) the results were CSC inhib -12.2, Rtt109 Vps75 5.9, FN deposit inh 2.1, PfHsp90 yeast 2 -22.2 and SKKanGAS inh 8.5.
Screening Cc1cccc(/C=C2/Sc3ccc(C(=O)NCCCN4CCOCC4)cc3NC2=O)c1 returned CSC inhib 114.8*, Rtt109 Vps75 0.4, FN deposit inh 2.2, PfHsp90 yeast 2 13.8, SKKanGAS inh 7.9 and PglD DTNB 4.4.
For COc1cccc(/C=N/n2c(N)c(S(=O)(=O)c3cccs3)c3nc4ccccc4nc32)c1 the results were CSC inhib -4.9, Rtt109 Vps75 -9.3, PfHsp90 yeast 2 -4.2, SKKanGAS inh 18.7 and PglD DTNB -3.9.
For Oc1c(Br)cc(/C=N/n2c(-c3ccccc3)n[nH]c2=S)c(Br)c1O the results were CSC inhib 106.1* and SKKanGAS inh 3.0.
COc1ccc(N/N=C(/C(C)=O)N2CCCc3ccccc32)cc1 was read as CSC inhib 88.4*, Rtt109 Vps75 6.5, FN deposit inh -8.1, PfHsp90 yeast 2 -9.5 and SKKanGAS inh 7.1.
Screening CCOC(=O)c1c(CSc2ccc(C)cc2)oc2ccc(O)cc12 returned CSC inhib 135.2*, Rtt109 Vps75 5.9, FN deposit inh -8.3, PfHsp90 yeast 2 3.0, SKKanGAS inh 42.7 and PglD DTNB -6.9.
Screening O=C(O)COc1ccc(/C=N/Nc2nc(Nc3ccccc3)nc(N3CCCCC3)n2)cc1 returned CSC inhib -3.7, Rtt109 Vps75 32.1, FN deposit inh -12.1, PfHsp90 yeast 2 19.8, SKKanGAS inh 56.9* and PglD DTNB -0.7.
O=c1c(Cl)c(NCc2ccc(F)cc2)cnn1C12CC3CC(CC(C3)C1)C2 was read as CSC inhib 75.1*, Rtt109 Vps75 -13.1, FN deposit inh 7.8, PfHsp90 yeast 2 5.3, SKKanGAS inh -6.6 and PglD DTNB 5.1.
CCCN(CCC)S(=O)(=O)c1ccc(C(=O)Nc2nnc(-c3cccc(OC)c3)o2)cc1 was read as CSC inhib 19.7, Rtt109 Vps75 7.9, FN deposit inh -4.0, PfHsp90 yeast 2 -41.5 and SKKanGAS inh 108.1*.
For Fc1ccccc1COc1ccc(-c2nnn(Cc3ccccc3F)n2)cc1 the results were CSC inhib 80.6*, Rtt109 Vps75 3.4, FN deposit inh -0.2, PfHsp90 yeast 2 -7.4, SKKanGAS inh 13.6 and PglD DTNB -2.1.
Screening C[C@H](CO)N1C[C@H](C)[C@H](CN(C)C(=O)Nc2ccc(C(F)(F)F)cc2)Oc2ccc(NC(=O)CCCCCC(=O)Nc3ccccc3N)cc2CC1=O returned PglD DTNB -3.1.
For COc1cc(SC#N)ccc1N=Cc1c(C)[nH]n(-c2ccc(C)c(C)c2)c1=O the results were CSC inhib 96.9*, Rtt109 Vps75 55.6*, FN deposit inh -12.0, PfHsp90 yeast 2 -33.5, SKKanGAS inh 4.8 and PglD DTNB 10.2.
`Cc1cc(Nc2cccc([N+](=O)[O-])c2)n2c(nc3ccccc32)c1C#N` gave CSC inhib 83.1*, Rtt109 Vps75 4.2, PfHsp90 yeast 2 -15.9, SKKanGAS inh 42.3 and PglD DTNB 2.6.
O=C(C[n+]1ccccc1)N/N=C/c1cc(Br)ccc1F was read as CSC inhib -4.8, Rtt109 Vps75 1.6, FN deposit inh 4.1, PfHsp90 yeast 2 -2.9 and PglD DTNB 3.5.
For COCCN=c1scc(-c2cc(OC)c(OC)c(OC)c2)n1/N=C/c1c(C)[nH]c2ccccc12 the results were CSC inhib 114.9*, Rtt109 Vps75 3.2, FN deposit inh 3.8, PfHsp90 yeast 2 -0.1, SKKanGAS inh 17.6 and PglD DTNB 1.9.
For O=c1c2ccccc2sn1-c1ccccc1F the results were FN deposit inh -7.7 and PglD DTNB 0.3.
COc1ccc(C#Cc2ccc3c(=O)c4ccccc4n(C)c3c2)cc1 was read as CSC inhib 39.7, Rtt109 Vps75 11.8, PfHsp90 yeast 2 -44.5 and SKKanGAS inh 75.7*.
CCCCCCOc1ccc(/C(N)=N/O)cc1 was read as CSC inhib 23.4, Rtt109 Vps75 4.6, PfHsp90 yeast 2 -18.6 and SKKanGAS inh -11.8.
